From PubChem
Lmaj promast: reduces viability of Leishmania major promastigotes; 200,000 tested, 9% active; inhibition, % at 10 µM; resazurin fluorescence viability; in the data active = inhibition above about 50%;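 note: promastigotes grown with compound for 44 hours at 28 °C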
Calb FLC: affects C. albicans growth with fluconazole. C. albicans CaCi-2 + fluconazole, Alamar Blue growth, 48 h. growth inhibition, % (concentration not given with the values). 300,000 tested, 0.57% active;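 active = growth inhibition above about 58% in most replicates, limit read from the data, passing the limit was not always enough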;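 note: all wells also contain fluconazole at 8 µg/ml as a sub-toxic cotreatment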
PolyA inhibitor: yeast polyadenylation inhibition. activity score, % at 12 µM. 300,000 tested, 0.02% active. S. cerevisiae SKY197-pL101 polyadenylation reporter, beta-gal luminescence; efflux-impaired pdr1/pdr3 knockout yeast; score 100 = 6 SD above DMSO;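 active = lowest replicate activity score at least 50, where 100 means six control SD above control mean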;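 note: yeast exposed to compound for 9 h at 30 °C; higher score means more reporter readthrough which indicates perturbed polyadenylation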
NLRP3 yeast inh: inhibitors of NALP3 inflammasome in yeast | Yeast reconstituted NLRP3/ASC/caspase-1, beta-gal luminescence, 24 h | inhibition, % at 10 µM | 330,000 tested, 0.39% active | AID 2825;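 active = inhibition of 50% or more; inactive = inhibition below 50%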
NALP1 yeast inh: inhibitors of NALP1 inflammasome in yeast | S. cerevisiae NALP1/ASC/caspase-1 growth, X-gal OD620, 72 h | inhibition, % at 10 µM | 280,000 tested, 0.61% active | AID 2071; in the data active = inhibition mostly above about 24%, no sharp cut-off; inactive = mostly below about 32%
T cruzi inh: blocks replication of Trypanosoma cruzi. T. cruzi beta-gal in NIH3T3, luminescence, 90 h. inhibition, % (no concentration beside the values). 300,000 tested, 1.4% active. AID 1885;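 active = mean inhibition across valid replicates above about 55%, limit read from the data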;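 note: signal also drops with host cell toxicity which is not excluded here; higher percent means less beta-gal luminescence so fewer parasites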
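System – NIH/3T3 host cells with β-galactosidase reporter T. cruzi · Doses – single 50 nL compound addition per well in DMSO · Reagent – 5000 T. cruzi trypomastigotes/well · Medium – Low-serum DMEM with 2% FBS · Timing – ≥90 h infection period, 3 h prior cell attachment · Evaluation – parasite load inhibition, % · Technique – GalScreen luminescence, 60 min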
Hits are given with their value; – = inactive; · = no result given. Shown is part of a subset that was picked to be rich in hits.

SMILES	Lmaj promast	Calb FLC	PolyA inhibitor	NLRP3 yeast inh	NALP1 yeast inh	T cruzi inh
Clc1cc(Br)ccc1OCCOCCN1CCCC1	·	–	–	–	–	59
CCN(CC)CCNC(=O)CSc1c2c(nc3cc(Cl)ccc13)CCCC2	100.6	–	–	–	–	–
Cc1ccc(-n2cc(CNCCc3cscn3)c(-c3ccc(F)cc3)n2)cc1	75	–	–	–	–	–
Cc1cc(N)ccc1-n1c(C)ccc1C	–	–	–	–	–	–
CCC(=O)c1cc(F)c(N2CCN(S(=O)(=O)c3ccc(C)cc3)CC2)cc1C	69	–	–	–	–	59
O=C(Nc1cc2c(cc1Br)OCCO2)c1ccc(=O)[nH]c1	·	·	·	–	·	·
CCOc1cc(S(=O)(=O)N2CCC(C(N)=O)CC2)ccc1F	–	–	–	–	–	–
COc1ccc(NC(=O)Nc2ccc3c(c2)C(=O)N([C@H](C)CO)C[C@H](C)[C@@H](CN(C)C(=O)Nc2ccc(OC)cc2)O3)cc1	·	·	·	–	·	·
Cn1c(=O)c2c(nc(NCC3CCCC(CN)C3)n2Cc2ccc(Cl)cc2Cl)n(C)c1=O (configuration not stated)	·	–	–	–	–	–
CCOCCCNC(=O)c1oc2ccc3c(c2c1C)C(O)CC(C)(C)O3 (configuration not stated)	·	–	–	–	–	–
OCCN1CCN(CC(O)COc2ccc(C34CC5CC(CC(C5)C3)C4)cc2)CC1 (configuration not stated)	100.4	–	–	–	–	–
CC(CN1CCOCC1)OC(=O)C(c1ccccc1)c1ccccc1 (configuration not stated)	–	–	–	–	–	–
O/C(=C\c1nc2ccccc2nc1/C=C(\O)c1ccccc1)c1ccccc1	98	–	–	–	–	–
CCN1CCN(c2cc(C)c3cc(NC(=O)c4cccnc4Cl)ccc3n2)CC1	99	–	–	–	–	–
COc1ccc(O)c(C(=O)c2coc(=N)c(C(=O)Nc3ccc(SC(F)F)cc3)c2)c1	82.7	–	–	–	–	–
CCCCNC(=O)Cn1cnc2sc(C)c(S(=O)(=O)N3CCN(c4ccccc4OC)CC3)c2c1=O	·	–	–	–	–	–
CSc1ccc(CN2CCN(CCC(C)C)C(CCO)C2)cc1 (configuration not stated)	78	–	–	–	–	–
COCC(=O)OCC(=O)Nc1cc(C)c(C)cc1[N+](=O)[O-]	54.7	–	–	–	–	–
CC1CCN(CC(O)COCCOc2ccc(Br)cc2)CC1 (configuration not stated)	82	–	–	–	–	–
Cc1cnc(C(=O)OCC(=O)Nc2ccc(C)c(S(=O)(=O)N3CCCCC3)c2)cn1	–	–	–	–	–	–
O=C(c1ccc(S(=O)(=O)Cc2ccccc2F)c([N+](=O)[O-])c1)N1CCCC1	–	–	–	–	–	–
CC(C)(C)c1cc(C(=O)N/N=C/c2ccccc2O)n(-c2ccccc2)n1	99	–	–	–	–	–
CCCCNC(=O)c1onc(CCl)c1C(=O)OC	101	–	–	–	–	–
CCn1ccnc1CN1CCC(n2nccc2NC(=O)c2ccccc2OC)CC1	·	–	–	–	–	–
O=C(Cn1cc[n+](Cc2ccccc2)c1)c1ccc([N+](=O)[O-])cc1	–	–	–	–	–	–
SMILES	Lmaj promast	Calb FLC	PolyA inhibitor	NLRP3 yeast inh	NALP1 yeast inh	T cruzi inh
O=C(NCC1CCCC(CNC(=O)Nc2ccc(Cl)cn2)C1)Nc1ccc(Cl)cn1 (configuration not stated)	·	–	–	–	–	60
COC(=O)c1ccc(NC(=O)CCc2nnc3ccc(N4CCC5(CC4)OCCO5)nn23)cc1	·	–	–	–	–	–
Cc1ccc(NC(=O)C2CCN(C(=O)[C@@H]3Cc4ccccc4CN3)CC2)cc1	·	–	–	–	–	–
CCOC(=O)C1(Cc2ccccc2)CCN(Cc2cccc(OC)c2O)CC1	68	–	–	–	–	–
CS(=O)(=O)Nc1ccccc1C(=O)OCC(=O)N1CCC(c2ccccc2)=N1	·	·	·	–	·	·
CCOc1ccc(S(=O)(=O)N(CC(=O)NC2CCCCC2C)Cc2ccco2)cc1 (configuration not stated)	87	–	–	–	–	–
CC(=O)N(Cc1ccc(F)cc1)C1=C(NCc2ccccc2)C(=O)c2ccccc2C1=O	100	89	–	·	–	67
Cc1cccc(CN2CCN(c3ncccn3)CC2)c1	·	–	–	–	–	–
Cc1cc(C)c(C)c(OCCCCN(C)Cc2ccccc2)c1	·	–	–	–	–	–
COc1ccc(-n2cc(CN(C)C3CCOCC3)c(-c3cccc(F)c3)n2)cc1	–	–	–	–	–	–
O=C1CC(/C=C/c2ccc([N+](=O)[O-])cc2)=Nc2ccccc2N1	·	–	–	–	–	–
O=C(Nc1cccc(O)c1)C(Cc1ccccc1)N1C(=O)c2cccc3cccc(c23)C1=O (configuration not stated)	–	–	–	–	·	–
O=C(COC(=O)c1cc(S(=O)(=O)N2CCCCC2)ccc1N1CCOCC1)c1ccccc1	·	–	–	–	·	–
COc1ccc(S(=O)(=O)NCC2CCCN(C(=O)c3sccc3C)C2)cc1 (configuration not stated)	–	–	–	–	–	–
COc1ccccc1-n1c(SCC(N)=O)nc2sc3c(c2c1=O)CCC3	·	–	–	–	–	–
CCN1CCN(C(=S)c2ccc(-c3ccccc3)cc2)CC1	80.0	–	–	–	–	–
NC(=O)NC(=O)COC(=O)/C=C/c1cccc(Br)c1	–	–	–	–	–	–
O=C(CCCn1c(=S)[nH]c2ccc(Br)cc2c1=O)N1CCN(c2ccccn2)CC1	–	–	–	–	–	–
Cc1c(Cc2ccccc2)c(=O)oc2cc(OCC(=O)NCC(O)c3ccccc3)ccc12 (configuration not stated)	·	–	–	–	–	–
Cn1c(-c2ccc(Cl)cc2)cnc1NCc1cc2c(cc1[N+](=O)[O-])OCO2	98	–	–	–	–	–
Cc1ccc(N2C(=O)CC(Sc3ccccc3C(=O)O)C2=O)cc1 (configuration not stated)	–	–	–	–	63	–
CCN(CC)c1cc(C)c2cc(NC(=O)c3cccs3)ccc2n1	–	–	–	–	–	–
N#Cc1c(-c2ccccc2)c(-c2ccccc2)n(Cc2ccco2)c1NC(=O)c1cccs1	62	–	–	–	–	–
CN(CC(=O)Nc1ccc(N2CCOCC2)cc1)C(=O)CCc1cc(C(C)(C)C)c(O)c(C(C)(C)C)c1	·	·	–	–	·	–
CC1CCCCN1C(=O)c1cc(S(=O)(=O)N2CCCCC2)c[nH]1 (configuration not stated)	·	–	–	–	–	–
CCOC(=O)c1cnc2ccc(OCC)cc2c1NCc1ccccc1OC	97.2	–	–	–	–	–
CC(=O)Nc1ccc(Nc2nc(C)c([N+](=O)[O-])c(Nc3ccccc3)n2)cc1	91	–	–	–	–	–
